Measured values reported in ChEMBL document CHEMBL5303300, “EUbOPEN Chemogenomics Library - Multiplex” (2023).
Where “and” joins values, the source holds several entries; their conditions need not be identical. Equal entries are not always repeated.

Legend:
Fibroblast = test: Multiplex assay against human fibroblast; type: toxicity, cell-based; conditions: number of replicates 2
Outline: (§1)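 Tubulin, mitochondrial-mass and membrane-permeability phenotypes are per cents of healthy-nucleus cells. Cells were gated by CellPathfinder machine learning into Hoechst high-intensity objects or normal cells, normal cells into healthy, pyknosed or fragmented nuclei, and pyknosed cells into mitotic or apoptotic. Before that, live cells stained at seeding with Hoechst33342, BioTracker Green Microtubule Cytoskeleton Dye, MitoTracker Red and Annexin V Alexa Fluor 680 were imaged on a CQ1 microscope at 37°C and 5% CO2 after compound addition.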

U2OS = test: Multiplex assay against U2OS; type: toxicity, cell-based; conditions: human, number of replicates 2; outline: as §1
[1] = 12 h, 1 µM, compound concentration 1 uM
[2] = 12 h, 10 µM, compound concentration 10 uM
[3] = 24 h, 1 µM, compound concentration 1 uM
[4] = 24 h, 10 µM, compound concentration 10 uM
[5] = 48 h, 1 µM, compound concentration 1 uM
[6] = 48 h, 10 µM, compound concentration 10 uM

Cc1cc(-c2cnc(N)c3c(-c4ccc5scnc5c4)csc23)n(C)n1
Population Apoptotic (%) (Fibroblast; [1]): 48% and 40% | Population Fragmented Nuclei (%) (Fibroblast; [1]): 9% and 10% | Population Healthy Nuclei (%) (Fibroblast; [1]): 77% and 62% | Population Hoechst High Intensity Objects (%) (Fibroblast; [1]): 0% | Population Membrane Permeable-Phenotype (%) (Fibroblast; [1]): 4% and 10% | Population Mitochondria Different-Phenotype (%) (Fibroblast; [1]): 0% and 2% | Population Mitotic Cells (%) (Fibroblast; [1]): 51% and 60% | Population Normal (%) (Fibroblast; [1]): 100% | Population Pyknosed Nuclei (%) (Fibroblast; [1]): 12% and 26% | Population Tubulin-Different-Phenotype (%) (Fibroblast; [1]): 14% and 15% | Total Cell Count (Fibroblast; [1]): 224 and 187 | Population Apoptotic (%) (Fibroblast; [2]): 66% and 51% | Population Fragmented Nuclei (%) (Fibroblast; [2]): 23% | Population Healthy Nuclei (%) (Fibroblast; [2]): 61% and 62% | Population Hoechst High Intensity Objects (%) (Fibroblast; [2]): 0% | Population Membrane Permeable-Phenotype (%) (Fibroblast; [2]): 12% and 20% | Population Mitochondria Different-Phenotype (%) (Fibroblast; [2]): 2% and 0% | Population Mitotic Cells (%) (Fibroblast; [2]): 33% and 48% | Population Normal (%) (Fibroblast; [2]): 99% and 100% | Population Pyknosed Nuclei (%) (Fibroblast; [2]): 15% and 14% | Population Tubulin-Different-Phenotype (%) (Fibroblast; [2]): 76% and 56% | Total Cell Count (Fibroblast; [2]): 240 and 224 | Population Apoptotic (%) (Fibroblast; [3]): 50% and 60% | Population Fragmented Nuclei (%) (Fibroblast; [3]): 13% and 10% | Population Healthy Nuclei (%) (Fibroblast; [3]): 75% and 64% | Population Hoechst High Intensity Objects (%) (Fibroblast; [3]): 0% | Population Membrane Permeable-Phenotype (%) (Fibroblast; [3]): 1% and 6% | Population Mitochondria Different-Phenotype (%) (Fibroblast; [3]): 0% and 3% | Population Mitotic Cells (%) (Fibroblast; [3]): 50% and 39% | Population Normal (%) (Fibroblast; [3]): 100% | Population Pyknosed Nuclei (%) (Fibroblast; [3]): 11% and 25% | Population Tubulin-Different-Phenotype (%) (Fibroblast; [3]): 10% and 13% | Total Cell Count (Fibroblast; [3]): 253 and 187 | Population Apoptotic (%) (Fibroblast; [4]): 68% and 59% | Population Fragmented Nuclei (%) (Fibroblast; [4]): 27% | Population Healthy Nuclei (%) (Fibroblast; [4]): 62% and 60% | Population Hoechst High Intensity Objects (%) (Fibroblast; [4]): 0% | Population Membrane Permeable-Phenotype (%) (Fibroblast; [4]): 10% and 15% | Population Mitochondria Different-Phenotype (%) (Fibroblast; [4]): 1% | Population Mitotic Cells (%) (Fibroblast; [4]): 32% and 40% | Population Normal (%) (Fibroblast; [4]): 100% | Population Pyknosed Nuclei (%) (Fibroblast; [4]): 9% and 12% | Population Tubulin-Different-Phenotype (%) (Fibroblast; [4]): 74% and 46% | Total Cell Count (Fibroblast; [4]): 254 and 259 | Population Apoptotic (%) (Fibroblast; [5]): 71% and 61% | Population Fragmented Nuclei (%) (Fibroblast; [5]): 10% and 14% | Population Healthy Nuclei (%) (Fibroblast; [5]): 83% and 67% | Population Hoechst High Intensity Objects (%) (Fibroblast; [5]): 0% | Population Membrane Permeable-Phenotype (%) (Fibroblast; [5]): 4% and 9% | Population Mitochondria Different-Phenotype (%) (Fibroblast; [5]): 1% and 3% | Population Mitotic Cells (%) (Fibroblast; [5]): 28% and 38% | Population Normal (%) (Fibroblast; [5]): 100% | Population Pyknosed Nuclei (%) (Fibroblast; [5]): 6% and 17% | Population Tubulin-Different-Phenotype (%) (Fibroblast; [5]): 8% and 13% | Total Cell Count (Fibroblast; [5]): 221 and 189 | Population Apoptotic (%) (Fibroblast; [6]): 66% and 72% | Population Fragmented Nuclei (%) (Fibroblast; [6]): 31% and 29% | Population Healthy Nuclei (%) (Fibroblast; [6]): 59% and 61% | Population Hoechst High Intensity Objects (%) (Fibroblast; [6]): 0% | Population Membrane Permeable-Phenotype (%) (Fibroblast; [6]): 6% and 9% | Population Mitochondria Different-Phenotype (%) (Fibroblast; [6]): 1% | Population Mitotic Cells (%) (Fibroblast; [6]): 33% and 27% | Population Normal (%) (Fibroblast; [6]): 100% | Population Pyknosed Nuclei (%) (Fibroblast; [6]): 9% and 8% | Population Tubulin-Different-Phenotype (%) (Fibroblast; [6]): 71% and 54% | Total Cell Count (Fibroblast; [6]): 257 and 251 | Population Apoptotic (%) (U2OS; [1]): 50% and 66% | Population Fragmented Nuclei (%) (U2OS; [1]): 8% and 7% | Population Healthy Nuclei (%) (U2OS; [1]): 86% and 83% | Population Hoechst High Intensity Objects (%) (U2OS; [1]): 0% | Population Membrane Permeable-Phenotype (%) (U2OS; [1]): 0% and 1% | Population Mitochondria Different-Phenotype (%) (U2OS; [1]): 0% | Population Mitotic Cells (%) (U2OS; [1]): 50% and 33% | Population Normal (%) (U2OS; [1]): 100% | Population Pyknosed Nuclei (%) (U2OS; [1]): 4% and 8% | Population Tubulin-Different-Phenotype (%) (U2OS; [1]): 75% and 76% | Total Cell Count (U2OS; [1]): 46 and 136 | Population Apoptotic (%) (U2OS; [2]): 66% and 65% | Population Healthy Nuclei (%) (U2OS; [2]): 56% and 80% | Population Hoechst High Intensity Objects (%) (U2OS; [2]): 0% | Population Membrane Permeable-Phenotype (%) (U2OS; [2]): 8% and 11% | Population Mitochondria Different-Phenotype (%) (U2OS; [2]): 17% and 15% | Population Mitotic Cells (%) (U2OS; [2]): 33% and 34% | Population Normal (%) (U2OS; [2]): 100% | Population Pyknosed Nuclei (%) (U2OS; [2]): 24% and 13% | Population Tubulin-Different-Phenotype (%) (U2OS; [2]): 51% and 38% | Population Apoptotic (%) (U2OS; [3]): 50% and 55% | Population Fragmented Nuclei (%) (U2OS; [3]): 5% and 4% | Population Healthy Nuclei (%) (U2OS; [3]): 87% and 86% | Population Hoechst High Intensity Objects (%) (U2OS; [3]): 0% | Population Membrane Permeable-Phenotype (%) (U2OS; [3]): 0% and 1% | Population Mitochondria Different-Phenotype (%) (U2OS; [3]): 0% | Population Mitotic Cells (%) (U2OS; [3]): 50% and 44% | Population Normal (%) (U2OS; [3]): 100% and 99% | Population Pyknosed Nuclei (%) (U2OS; [3]): 7% and 8%
